From publication PMC2947195 (Biochemical Journal, 2010)
Where a chain is given by its changes, count along the chain named.

Key:
Format in all cases: cell-based
[1] = biological target: T1, S313C hRFC (Ser^313 replaced with cysteine) (Homo sapiens, UniProt P41440, S313C); assay: [3H]MTX uptake in transiently transfected R5 HeLa cells
T1 sequence (P41440 1-591 S313C): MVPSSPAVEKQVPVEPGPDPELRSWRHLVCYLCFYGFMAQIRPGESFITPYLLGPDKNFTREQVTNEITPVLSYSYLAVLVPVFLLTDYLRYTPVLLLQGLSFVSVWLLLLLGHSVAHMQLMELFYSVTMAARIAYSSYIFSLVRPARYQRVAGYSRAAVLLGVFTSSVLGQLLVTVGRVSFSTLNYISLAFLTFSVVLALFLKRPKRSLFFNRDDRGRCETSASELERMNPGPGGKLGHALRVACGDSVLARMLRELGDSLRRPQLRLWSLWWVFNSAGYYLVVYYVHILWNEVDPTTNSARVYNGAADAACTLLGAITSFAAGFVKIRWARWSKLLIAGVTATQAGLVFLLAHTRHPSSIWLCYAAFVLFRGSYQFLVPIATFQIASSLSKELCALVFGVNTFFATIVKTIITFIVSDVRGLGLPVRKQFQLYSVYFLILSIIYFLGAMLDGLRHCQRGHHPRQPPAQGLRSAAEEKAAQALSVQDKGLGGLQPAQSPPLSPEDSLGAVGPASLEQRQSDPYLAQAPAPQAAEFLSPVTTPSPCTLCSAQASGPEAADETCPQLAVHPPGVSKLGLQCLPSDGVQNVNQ
Method in brief: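 Human R5 HeLa cells (transport-defective) were transiently transfected with Lipofectamine Plus, split at 24 h and assayed 24 h later. Uptake of 0.5 μM [3H]MTX ran for 2 min at 37 °C in HSM buffer (20 mM Hepes, 235 mM sucrose, pH 7.14 with MgO). Uptake was stopped with ice-cold PBS and cells solubilized in 0.5 M NaOH. Values in pmol/mg protein were normalized to HA-blot hRFC levels. Three experiments, means±S.E.M.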

[2] = biological target: T2, cl-N6/C6 hRFC (Homo sapiens, UniProt P41440, C220S/C246S/C30S/C33S/C365S/C396S/C458S); assay: [3H]MTX uptake in R5 HeLa cells co-transfected with cysteine-less half-molecules; details: 0.5 μM [3H]MTX
T2 sequence (P41440 1-591 C30S/C33S/C220S): T1 sequence (P41440 1-591 S313C) with C30S, C33S, C220S, C313S
T2 sequence (P41440 227-537 C246S/C365S/C396S/C458S limits assumed): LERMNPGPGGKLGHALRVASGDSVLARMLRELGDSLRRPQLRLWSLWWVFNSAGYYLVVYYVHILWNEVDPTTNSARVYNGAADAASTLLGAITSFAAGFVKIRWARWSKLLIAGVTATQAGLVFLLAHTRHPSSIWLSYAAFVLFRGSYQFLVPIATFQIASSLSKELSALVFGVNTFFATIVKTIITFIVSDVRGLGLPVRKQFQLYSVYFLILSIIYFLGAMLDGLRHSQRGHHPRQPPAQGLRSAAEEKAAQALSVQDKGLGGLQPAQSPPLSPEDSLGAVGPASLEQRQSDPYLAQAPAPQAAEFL

[3] = biological target: T3, S313T hRFC (Homo sapiens, UniProt P41440, S313T); assay: [3H]MTX transport kinetics
T3 sequence (P41440 1-591 S313T): T1 sequence (P41440 1-591 S313C) with C313T
Method in brief: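 Human hRFC-null K500E (K562 subline) cells were electroporated (155 V, 1000 μF) with wt or Ser313-mutant hRFC. Stable clones were selected in soft agar with G418 (1 mg/ml). [3H]MTX uptake was measured over 180 s in HBSS at 37 °C in a shaking water bath and expressed as pmol/mg protein (Lowry). Kt and Vmax came from Lineweaver–Burk plots, with Vmax normalized to densitometric Western blot hRFC levels. Three experiments, means±S.E.M.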

MTX transport [1]: abolished
MTX uptake relative to residual level in R5 cells [2]: ~ 3 fold
decrease of MTX transport compared with wt-N6/C6 [2]: ~ 40%
Vmax (normalized)/Kt [3]: 0.43
Kt ([3]; K500E stable transfectant, mean±S.E.M., n=3): 2.11 ± 0.54 µM
Normalized Vmax ([3]; Vmax normalized to relative hRFC level on Western blots): 0.91±0.16
Compound: CN(Cc1cnc2nc(N)nc(N)c2n1)c1ccc(C(=O)N[C@@H](CCC(=O)O)C(=O)O)cc1 [MTX, methotrexate]
